For 9 compounds, Activity and EC50 results are on record in ChEMBL document CHEMBL3124835 (J Nat Prod, 2014).

The test system of assay [1] is Human immunodeficiency virus 1. As to the kind of experiment: Reactivation of latent HIV1 NL4-3-Luc expression in human naive CD4+ T cells treated 7 days post-infection measured after 48 hrs by luminescence plate reader analysis relative to SAHA-treated control. Type of assay: functional, T-cell. Further details: concentration or dose not given beside the values. In a few lines: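 Primary naive CD4+ T cells from healthy HIV-negative donor PBMCs, purified by negative selection. Activated 3 days with anti-CD3/CD28 beads (1 bead:2 cells), anti-IL-4, anti-IL-12p70 and 10 ng/mL TGF-β, then kept 2 days in 30 U/mL IL-2 and infected with NL4-3-Luc. Seven days after infection, 10 000 cells/well exposed to compound for 48 h; BriteGlo luminescence read-out.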

For assay [2], the system named is Human immunodeficiency virus 1. As to the kind of experiment: Reactivation of latent HIV1 NL4-3-Luc expression in human naive CD4+ T cells treated 7 days post-infection measured after 48 hrs by luminescence plate reader analysis. Type of assay: functional, organism-based, T-cell. Particulars: for pEC50: Human immunodeficiency virus 1, NL4-3, T-cell, read-out: EC50; for EC50: t-cell.

Assay [3] has as its target Protein kinase C (PKC) (Homo sapiens) (UniProt O94806+P41743+P17252+P05129+Q05655+P05771+Q05513+Q02156+P24723+Q15139+Q04759). Description: Activation of PKC in human Jurkat cells assessed as NF-kappaB reporter gene activation after 24 hrs by FACS analysis. Type of assay: cell-based.
Assay [4] deals with Human immunodeficiency virus 1. Description: Reactivation of latent HIV1 NL4-3-Luc expression in human naive CD4+ T cells assessed as HIV-1 RNA expression treated 7 days post-infection by RT-qPCR analysis. The class given is functional, organism-based. Particulars: T-cell. Background: Quantitative PCR measures a nucleic acid by following its amplification.

The structures appear in SMILES notation. pEC50: −log10 of the molar value. Activity calls are given as the source filed them. The calls are words filed in the database; no cut-off is given here.

As usually defined, the pEC50 is the negative decadic logarithm of the EC50, by convention in mol/L.

In assay [1], `C[C@H]1C[C@H](O)C(Cl)/C=C\C=C\C(=O)Cc2c(Cl)c(O)cc(O)c2C(=O)O1` (stereo not given in full) [POCHONIN C] yielded an Activity of 92%. Also, the pEC50 in assay [2] is 5.20.
Turning to `C[C@@H]1CC(O)/C=C/C(O)C(O)CC(=O)Cc2c(Cl)c(O)cc(O)c2C(=O)O1` (stereo not given in full), the outcome in assay [1] (T-cell) was inactive. In addition, the EC50 entry in assay [2] was “Not Active”.
Consider `C[C@@H]1CC(O)C2C=CC(CC(=O)Cc3c(Cl)c(O)cc(O)c3C(=O)O1)O2` (stereo not given in full), for which the result in assay [1] (T-cell) was inactive. The EC50 result in assay [2] is recorded as “Not Active”.
`C[C@@H]1C[C@@H](O)[C@@H](O)/C=C\C=C\C(=O)Cc2c(Cl)c(O)cc(O)c2C(=O)O1` came in with an Activity in assay [1] of 25%. Besides, the negative-log EC50 (pEC50) in assay [2] is 4.60.
As for `C[C@@H]1C[C@H]2O[C@@H]2/C=C\C=C\C(=O)Cc2c(Cl)c(O)cc(O)c2C(=O)O1` [RADICICOL], the result in assay [3] was inactive. Moreover, the Activity in assay [1] is on record as 98%. In addition, the negative-log EC50 (pEC50) in assay [2] is 5.04. Further, in assay [4], the result was Active.
The compound `CCC(=O)CCCCC[C@@H]1NC(=O)[C@H]2CCCCN2C(=O)[C@H]([C@@H](C)CC)NC(=O)[C@H](Cc2cn(OC)c3ccccc23)NC1=O` [APICIDIN] returned an Activity in assay [1] of 100%. Moreover, in assay [2], the negative logarithm of the EC50 (pEC50) is 6.52.
For `O=C(NCCSSCCNC(=O)/C(Cc1ccc(O)c(Br)c1)=N/O)/C(Cc1ccc(O)c(Br)c1)=N/O` [PSAMMAPLIN A] the same measures were 100% and 6.70.
In the case of `C[C@@H]1C[C@@H](O)/C=C\[C@H](O)CCC(=O)Cc2c(Cl)c(O)cc(O)c2C(=O)O1` [POCHONIN N], in assay [1] (T-cell), the outcome was inactive. In addition, in assay [2], the EC50 result is “Not Active”.
With `C[C@H]1C[C@H]2O[C@@H]2C[C@H](O)/C=C/C(=O)Cc2c(Cl)c(O)cc(O)c2C(=O)O1` [POCHONIN B], in assay [1], the Activity stood at 98%. Besides, the negative logarithm of the EC50 (pEC50) in assay [2] is 4.40.
